ChEMBL document CHEMBL4325910, “Design and synthesis of rosiglitazone-ferulic acid-nitric oxide donor trihybrids for improving glucose tolerance” (Eur J Med Chem, 2019)
Calls of active or inactive are those of the source. The rule behind the calls is not given here.

What was measured:
[1] = Metabolic stability in simulated gastric fluid at pH 1.5 measured after 6 hrs by HPLC analysis; format: ADME; conditions: read-out: Stability
How it was run: (§1)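 Gastric fluid was 1% pepsin in water, pH 1.5. Intestinal fluid was 1% trypsin with 0.68% KH2PO4, pH 6.8. Compound (100 mM DMSO stock) was diluted 1:1000 into each, in triplicate. Incubation was at 37 °C for 0, 2, 4, 6, 16 or 24 h. Acetonitrile (3 volumes) stopped it, then HPLC at 254 nm.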

[2] = Metabolic stability in simulated gastric fluid at pH 1.5 measured after 4 hrs by HPLC analysis; format: ADME; conditions: read-out: Stability; how it was run: as §1
[3] = Metabolic stability in simulated intestinal fluid at pH 6.8 measured after 24 hrs by HPLC analysis; format: ADME; conditions: read-out: Stability; how it was run: as §1
[4] = Toxicity in ICR mouse assessed mouse mortality at 2000 mg/kg, po administered as single dose via gavage treated on day 1 and measured daily up to 14 days; format: organism-based; conditions: in vivo, 336 h
How it was run: (§2)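 Mice of both sexes, 7 weeks old, were randomized and given one oral gavage dose on day 1. Dose levels were 500, 1000, 2000, 3000, 4000 or 5000 mg/kg, or 2000, 4000 and 5000 mg/kg, with n = 10 per group. Behaviour, health and mortality were checked daily for 14 days, and total deaths were counted on day 14. LD50 was calculated with 95% confidence limits.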

Mus musculus [5] = test: Effect on lipid metabolism in spontaneous db/db BKS.Cg-Dock7m +/+ Leprdb/J mouse assessed as decrease in serum triglyceride level at 27 umol/kg, po administered as daily dose via gavage for 18 days; format: functional, organism-based
How it was run: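 db/db mice were gavaged daily for 18 days in 0.5% CMC-Na (n=8 per group), with a vehicle model group. On day 19, blood was collected and serum prepared by centrifugation. Serum triglyceride and HDL were then measured.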

Platelet [6] = test: Antiplatelet activity in platelet rich plasma (unknown origin) assessed as inhibition of arachidonic acid-induced platelet aggregation at 0.4 mM relative to control; format: functional
Platelet [7] = test: Antiplatelet activity in platelet rich plasma (unknown origin) assessed as inhibition of arachidonic acid-induced platelet aggregation at 0.2 mM relative to control; format: functional
[8] = Metabolic stability in human liver microsomes after 2 hrs in presence of NADPH by HPLC analysis; format: ADME, Microsome; conditions: read-out: Stability
How it was run: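 Compound (100 mM DMSO stock) was added in triplicate to 0.1 M phosphate buffer pH 7.4 with 3.3 mM MgCl2 and human liver microsomes, then preincubated 5 min at 37 °C. NADPH (1.3 mM stock) was added and incubation continued 0, 0.5, 1, 2 or 6 h. Acetonitrile quench, then HPLC at 254 nm.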

Platelet [9] = test: Antiplatelet activity in platelet rich plasma (unknown origin) assessed as inhibition of ADP-induced platelet aggregation at 16 mM relative to control; format: functional
Mus musculus [10] = test: Antidiabetic activity in spontaneous db/db BKS.Cg-Dock7m +/+ Leprdb/J mouse assessed as decrease in fasting blood glucose level at 10 mg/kg, po administered as daily dose via gavage for 18 days measured on day 9 post last dose by glucometric analysis; format: functional, organism-based
How it was run: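 Male db/db mice (BKS.Cg-Dock7m +/+ Leprdb/J), 6 weeks old on purchase, randomized, n=8 per group. Dosed by gavage in 0.5% CMC-Na daily for 18 consecutive days. Vehicle-dosed db/db and C57BL/6 mice served as model and control. Fasting glucose was read by glucometer every three days. On day 12, after an overnight fast, 2 g/kg glucose was given orally. Blood glucose was read at 0–120 min and AUC calculated. Mean ± SEM.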

[11] = Toxicity in ICR mouse assessed mouse mortality at 500 mg/kg, po administered as single dose via gavage treated on day 1 and measured daily up to 14 days; format: organism-based; conditions: in vivo, 336 h; how it was run: as §2

Row | Structure (SMILES) | remaining at 6 h [1] [%] | remaining at 4 h [2] [%] | remaining at 24 h [3] [%] | Activity [4] | Activity (Mus musculus [5]) | inhibition at 400 µM (Platelet [6]) [%] | inhibition at 200 µM (Platelet [7]) [%] | remaining at 2 h [8] [%] | inhibition at 16000 µM (Platelet [9]) [%] | Activity (Mus musculus [10]) | Activity [11]
1 | CCN(CC)/[N+]([O-])=N/OCOC(=O)/C=C/c1ccc(OC(=O)OCN2C(=O)SC(Cc3ccc(OCCN(C)c4ccccn4)cc3)C2=O)c(OC)c1 (stereo unspecified) | 93.6 | 97 | 75.5 | Non-Toxic | Active | 40.6 | 30.2 | 85.3 | – | – | –
2 | CN(CCOc1ccc(CC2SC(=O)NC2=O)cc1)c1ccccn1 (stereo unspecified) [ROSIGLITAZONE] | – | – | – | – | – | – | – | – | 68.9 | Active | Non-Toxic
